Assay results collected from several papers.
Compare with care: the assays were run in different laboratories.
Target: Serine/threonine-protein kinase TAO3 (TAOK3, Homo sapiens, UniProt Q9H2K8)
Sequence (Q9H2K8 1-898, as in one of the studies): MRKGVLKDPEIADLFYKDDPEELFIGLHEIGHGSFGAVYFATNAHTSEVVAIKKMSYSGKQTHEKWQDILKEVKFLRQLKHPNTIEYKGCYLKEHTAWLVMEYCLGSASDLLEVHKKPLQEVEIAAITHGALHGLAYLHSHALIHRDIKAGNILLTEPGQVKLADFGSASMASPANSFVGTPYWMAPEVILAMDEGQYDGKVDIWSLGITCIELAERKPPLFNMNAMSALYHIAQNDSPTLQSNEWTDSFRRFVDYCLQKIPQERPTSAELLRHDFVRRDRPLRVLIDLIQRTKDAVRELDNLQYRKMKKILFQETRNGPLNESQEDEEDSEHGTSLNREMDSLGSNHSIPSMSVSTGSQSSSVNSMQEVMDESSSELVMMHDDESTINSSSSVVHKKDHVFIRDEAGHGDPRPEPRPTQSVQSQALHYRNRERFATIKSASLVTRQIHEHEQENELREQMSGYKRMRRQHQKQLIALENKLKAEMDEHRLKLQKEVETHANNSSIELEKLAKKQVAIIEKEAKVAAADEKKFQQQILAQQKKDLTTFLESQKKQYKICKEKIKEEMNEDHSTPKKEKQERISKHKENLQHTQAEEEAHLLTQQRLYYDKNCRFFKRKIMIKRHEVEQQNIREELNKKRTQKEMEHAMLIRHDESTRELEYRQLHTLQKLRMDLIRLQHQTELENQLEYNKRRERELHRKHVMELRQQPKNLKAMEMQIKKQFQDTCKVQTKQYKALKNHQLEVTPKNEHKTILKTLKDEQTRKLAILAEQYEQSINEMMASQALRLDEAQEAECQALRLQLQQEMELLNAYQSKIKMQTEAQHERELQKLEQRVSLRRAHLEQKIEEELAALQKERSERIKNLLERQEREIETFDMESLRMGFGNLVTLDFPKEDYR

The inhibition of `COc1cc(-c2cc(-c3ccc(N4CCNCC4)cc3)cnc2C)cc(OC)c1OC` is reported as 3% (enzyme activity; inhibitor; 1 µM).
The remaining signal of `O=C1NC(=O)c2cc(Nc3ccc(F)cc3)c(Nc3ccc(F)cc3)cc21` is reported as 89.9% (cell-free assay; 0.5 µM).
The inhibition of `CCOc1cc(-c2nncn2C)ccc1Nc1ncc2cc(C)nc(NCC(C)(C)C)c2n1` is reported as at most 15% (cell-free assay; TR-FRET; 1 µM).
With `CC(C)(O)[C@H]1CC[C@H](Nc2ccc3ncc(-c4cccc(C(F)(F)F)c4)n3n2)CC1` the remaining activity was 75.1% (enzyme activity; inhibitor; 1 µM).
For `CNC(=O)c1cc(Oc2ccc(NC(=O)Nc3ccc(Cl)c(C(F)(F)F)c3)cc2)ccn1`, the inhibition was 77% (enzyme activity; inhibitor; 0.3 µM).
`Cc1cnc(NC2CCOCC2)nc1-n1cnc(C(=O)NC(CN)c2cc(F)cc(Cl)c2)c1` (centres unmarked) gave a remaining activity of 89% (enzyme activity; inhibitor; radiometric; 1 µM).
For `Cc1sc(C(=O)NC2COC2)cc1-n1cc(NC(=O)Nc2c(F)cccc2Cl)cn1`, the remaining activity was 98% (enzyme activity; inhibitor; 10 µM).
`COc1cc(Nc2c(C#N)cnc3cc(OCCCN4CCN(C)CC4)c(OC)cc23)c(Cl)cc1Cl` gave a remaining signal of 71.3% (cell-free assay; 0.5 µM).
`COc1ccc2c(c1)O[C@@H](c1ccc(OC)c(OC)c1)C[C@H]2NC(=O)C1(c2ccc3c(c2)OC(F)(F)O3)CC1` has a remaining binding of 91% (cell-free assay; competition with immobilised ligand; 1 µM).
The inhibition of `Cc1ccc(Nc2nccc(N(C)c3ccc4c(C)n(C)nc4c3)n2)cc1S(N)(=O)=O` is reported as 96% (enzyme activity; inhibitor; 10 µM).
The remaining binding of `CC1=C(C#N)C(c2ccc3c(c2)c(NC(=O)c2ccccc2C)nn3C)C(C#N)=C(C)N1` is reported as 80% (cell-free assay; competition with immobilised ligand; 1 µM).
The remaining signal of `N#CCCc1ccc2c(c1)-c1[nH]c3ccc([N+](=O)[O-])cc3c1CC(=O)N2` is reported as 66% (cell-free assay; 0.5 µM).
`CN(C)c1nccc(-c2cnn3ncccc23)n1` gave a remaining binding of 73% (binding; 1 µM).
`O=C(O)[C@@H]1[C@@H](Cn2nnc3ccccc3c2=O)CC[C@H]1C(=O)c1ccc(OCCC2CCOCC2)cc1` gave a remaining binding of 100% (cell-free assay; competition with immobilised ligand; 1 µM).
`CCCS(=O)(=O)Nc1ccc(F)c(C(=O)c2c[nH]c3ncc(-c4ccc(Cl)cc4)cc23)c1F` gave an inhibition of under 10% (enzyme activity; inhibitor; 1 µM).
With `CS(=O)(=O)CCNCc1ccc(-c2ccc3ncnc(Nc4ccc(OCc5cccc(F)c5)c(Cl)c4)c3c2)o1` the remaining signal was 101% (cell-free assay; 0.5 µM).
`CN1CC(Oc2cnc(C#N)cc2-c2ccn3nc(NC(=O)C4CC4)cc3c2)C1` has an inhibition of -4% (enzyme activity; inhibitor; 1 µM).
With `Cc1nc(C2CCN(C(=O)c3ccc(OC(F)(F)F)cc3N)CC2)c2ncc(N3CCN(C)CC3)cc2n1` the remaining binding was 100% (cell-free assay; competition with immobilised ligand; 1 µM).
With `COc1cc2c(N3CCN(C(=O)Nc4ccc(OC(C)C)cc4)CC3)ncnc2cc1OCCCN1CCCCC1` the remaining signal was 96.8% (cell-free assay; 0.5 µM).
`CC(=O)N1CCC(c2ccc(C(=O)NC3=NCCN3)cc2C(F)(F)F)CC1` gave a remaining binding of 87% (cell-free assay; competition with immobilised ligand; 1 µM).
`Cc1cc(NC(=O)c2cccc3cc(-c4cccc5[nH]nc(N)c45)ccc23)ccc1F` gave an activity vs control of 96% (enzyme activity; inhibitor; 0.1 µM).
`CC(C)(C)c1nc(-c2cccc(NS(=O)(=O)c3c(F)cccc3F)c2F)c(-c2ccnc(N)n2)s1` gave a remaining activity of 91% (enzyme activity; inhibitor; radiometric; 1 µM).
`CCCCN(CCCC)C(=O)CN1C[C@H](c2cc(OC)c3c(c2)OCO3)[C@@H](C(=O)O)[C@@H]1CC(C)(C)CCC` gave a remaining binding of 63.2% (cell-free assay; competition with immobilised ligand; 1 µM).
